Measurements from ChEMBL document CHEMBL5104176 (J Med Chem, 2022).
The source made the active and inactive calls. No cut-off for these calls is given here.

Legend:
[1] = Selectivity ratio of Ki for displacement of [3H]N-methylspiperone from human D3R expressed in HEK293T cell membrane to Ki for displacement of [3H]N-methylspiperone from human D4.4 receptor expressed in HEK293T cell membrane
D(4) dopamine receptor [2] = molecular target: T1, D(4) dopamine receptor (Homo sapiens, UniProt P21917); test: Displacement of [3H]N-methylspiperone from human D4.4 receptor expressed in HEK293T cell membrane incubated for 1 hr by MicroBeta scintillation counting method; assay type: cell membranes
T1 sequence (P21917 whole entry): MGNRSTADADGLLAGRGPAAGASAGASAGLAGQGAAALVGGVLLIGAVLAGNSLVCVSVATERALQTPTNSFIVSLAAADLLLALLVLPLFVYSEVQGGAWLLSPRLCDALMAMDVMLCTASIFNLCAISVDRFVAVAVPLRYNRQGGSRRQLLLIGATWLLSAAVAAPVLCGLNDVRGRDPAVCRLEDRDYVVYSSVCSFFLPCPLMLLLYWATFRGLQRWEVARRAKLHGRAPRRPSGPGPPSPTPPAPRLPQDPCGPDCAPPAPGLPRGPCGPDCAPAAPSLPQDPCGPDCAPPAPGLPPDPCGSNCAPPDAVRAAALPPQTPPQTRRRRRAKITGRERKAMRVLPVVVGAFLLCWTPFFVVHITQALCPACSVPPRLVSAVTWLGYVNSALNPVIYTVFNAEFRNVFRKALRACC

[3] = Selectivity ratio of Ki for displacement of [3H]N-methylspiperone from human D2L receptor expressed in HEK293T cell membrane to Ki for displacement of [3H]N-methylspiperone from human D4.4 receptor expressed in HEK293T cell membrane
D(3) dopamine receptor = D(3) dopamine receptor (Homo sapiens, UniProt P35462); test: Displacement of [3H]N-methylspiperone from human D3R receptor expressed in HEK293T cell membrane incubated for 1 hr by MicroBeta scintillation counting method; assay type: cell membranes
D(3) dopamine receptor, sequence (P35462 whole entry): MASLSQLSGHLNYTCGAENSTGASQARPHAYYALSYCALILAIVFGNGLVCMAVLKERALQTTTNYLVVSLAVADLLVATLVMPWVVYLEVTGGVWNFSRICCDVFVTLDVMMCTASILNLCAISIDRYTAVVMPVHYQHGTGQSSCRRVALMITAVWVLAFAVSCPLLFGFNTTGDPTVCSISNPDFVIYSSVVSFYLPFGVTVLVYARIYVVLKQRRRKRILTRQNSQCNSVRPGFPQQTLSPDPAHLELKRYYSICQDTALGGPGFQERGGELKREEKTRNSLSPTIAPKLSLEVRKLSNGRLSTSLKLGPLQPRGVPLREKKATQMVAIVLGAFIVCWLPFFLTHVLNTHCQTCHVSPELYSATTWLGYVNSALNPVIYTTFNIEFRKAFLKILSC
Procedure, shortened: (§1)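 Membranes from stably transfected HEK293 cells (hD2L, hD3 or hD4.4), 20 μg (D2, D3) or 30 μg (D4) protein/well. Incubated 1 h at room temperature in EBSS binding buffer, pH 7.4, with 0.4 nM [3H]N-methylspiperone and 10 half-log dilutions in triplicate. 10 μM (+)-butaclamol defines nonspecific binding. GF filtration, scintillation counting. Ki by Cheng–Prusoff from ≥3 experiments; selectivity is the Ki ratio.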

D(2) dopamine receptor = D(2) dopamine receptor (Homo sapiens, UniProt P14416); test: Displacement of [3H]N-methylspiperone from human D2L receptor expressed in HEK293T cell membrane incubated for 1 hr by MicroBeta scintillation counting method; assay type: cell membranes
D(2) dopamine receptor, sequence (P14416 whole entry): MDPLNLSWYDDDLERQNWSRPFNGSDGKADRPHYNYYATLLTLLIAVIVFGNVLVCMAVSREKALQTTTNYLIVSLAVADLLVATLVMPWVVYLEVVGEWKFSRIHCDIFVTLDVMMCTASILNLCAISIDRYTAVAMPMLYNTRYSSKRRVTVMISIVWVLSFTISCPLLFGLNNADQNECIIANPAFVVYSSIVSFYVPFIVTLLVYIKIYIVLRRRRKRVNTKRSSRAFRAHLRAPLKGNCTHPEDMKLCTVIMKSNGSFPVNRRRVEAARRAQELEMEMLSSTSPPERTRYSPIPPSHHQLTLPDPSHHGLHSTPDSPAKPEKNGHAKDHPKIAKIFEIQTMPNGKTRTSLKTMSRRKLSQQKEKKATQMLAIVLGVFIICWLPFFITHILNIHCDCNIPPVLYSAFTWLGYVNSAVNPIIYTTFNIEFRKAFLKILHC
Procedure, shortened: as §1, with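 “counting.” for “counting. Ki by Cheng–Prusoff from ≥3 experiments; selectivity is the Ki ratio.”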

D(4) dopamine receptor [4] = molecular target: T1, D(4) dopamine receptor; test: Displacement of [3H]7-OH-DPAT from human D4.4 receptor expressed in HEK293T cell membrane incubated for 1.5 hrs by MicroBeta scintillation counting method; assay type: cell membranes
Procedure, shortened: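 Fresh membranes from HEK293 cells stably expressing hD4.4 (about 50–60 μg protein/well) in 50 mM Tris, 10 mM MgCl2, 1 mM EDTA, pH 7.4. Radioligand was 3 nM final; incubation 1.5 h at room temperature. Nonspecific binding was set with 10 μM (+)-butaclamol; DMSO was 3% final. Ten half-log dilutions were run in triplicate, then filtered. Ki came from IC50 by Cheng–Prusoff, from at least three independent experiments.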

U-251 [5] = test: Cytotoxicity against human U-251 cells assessed as reduction in cell viability at 5 to 50 uM incubated for 24 hrs by MTS assay; assay type: functional, cell-based; conditions: dose 5-50 µM
Procedure, shortened: (§2)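 Cells seeded at 5,000/well and grown to 80% confluence: T98 and U251 in EMEM with 10% serum; GSC#83 as spheres in serum-free DMEM/F12 with EGF and bFGF. Treated 24 h at 5–50 μM in DMSO, with a DMSO vehicle control. MTS reagent added and formazan absorbance read at 490 nm. n = 6; two-way ANOVA.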

T98G [6] = test: Cytotoxicity against human T98G cells assessed as reduction in cell viability at 10 uM incubated for 24 hrs by MTS assay; assay type: functional, cell-based
Procedure, shortened: as §2

T98G [7] = test: Cytotoxicity against human T98G cells assessed as reduction in cell viability at 5 to 50 uM incubated for 24 hrs by MTS assay; assay type: functional, cell-based; conditions: dose 5-50 µM
Procedure, shortened: as §2

GSC#83 [8] = test: Cytotoxicity against human GSC#83 cells assessed as reduction in cell viability at 5 to 50 uM incubated for 24 hrs by MTS assay; assay type: functional, cell-based; conditions: dose 5-50 µM
Procedure, shortened: as §2

U-251 [9] = test: Cytotoxicity against human U-251 cells assessed as reduction in cell viability at 10 uM incubated for 24 hrs by MTS assay; assay type: functional, cell-based
Procedure, shortened: as §2

GSC#83 [10] = test: Cytotoxicity against human GSC#83 cells assessed as reduction in cell viability at 10 uM incubated for 24 hrs by MTS assay; assay type: functional, cell-based
Procedure, shortened: as §2

[11] = molecular target: T2, D(4) dopamine receptor (Homo sapiens) (UniProt P21917); test: Agonist activity at D4R (unknown origin) expressed in human HEK293T cells assessed as G0 protein activation measured after 2.5 mins by BRET assay relative to control; assay type: functional, cell-based
T2 sequence (whole entry): T1 sequence (P21917 whole entry)
Procedure, shortened: (§3)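 Transiently transfected HEK293T cells (15 μg plasmid cDNA, polyethyleneimine, 6 h, assayed after 48 h). Gαi1 or GαoA fused to RLuc8 and Gγ2 to mVenus for G protein activation; D4 receptor fused to RLuc8 and β-arrestin to mVenus for recruitment. About 2×10^5 cells/well in PBS with 0.1% glucose and 200 μM Na bisulfite. Coelenterazine H 5 μM. Read 530/485 nm; RLuc8-only background subtracted.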

[12] = molecular target: T2, D(4) dopamine receptor (Homo sapiens); test: Agonist activity at D4R (unknown origin) expressed in human HEK293T cells assessed as Gi protein activation measured after 2.5 mins by BRET assay relative to control; assay type: functional, cell-based
Procedure, shortened: as §3

[13] = molecular target: T2, D(4) dopamine receptor (Homo sapiens); test: Agonist activity at D4R (unknown origin) expressed in human HEK293T cells assessed as beta arrestin-2 recruitment measured after 2.5 mins by BRET assay relative to control; assay type: functional, cell-based
Procedure, shortened: as §3

D(4) dopamine receptor [14] = molecular target: T1, D(4) dopamine receptor; test: Antagonist activity at D4R (unknown origin) expressed in human HEK293T cells assessed as inhibition of dopamine-induced Gi protein activation pretreated for 10 mins followed by dopamine addition and measured after 2.5 mins by BRET assay; assay type: functional, cell-based
D(4) dopamine receptor [15] = molecular target: T1, D(4) dopamine receptor; test: Antagonist activity at D4R (unknown origin) expressed in human HEK293T cells assessed as inhibition of dopamine-induced beta arrestin-2 recruitment pretreated for 10 mins followed by dopamine addition and measured after 2.5 mins by BRET assay; assay type: functional, cell-based
D(4) dopamine receptor [16] = molecular target: T1, D(4) dopamine receptor; test: Antagonist activity at D4R (unknown origin) expressed in human HEK293T cells assessed as inhibition of dopamine-induced G0 protein activation pretreated for 10 mins followed by dopamine addition and measured after 2.5 mins by BRET assay; assay type: functional, cell-based

SMILES	Ki (D(4) dopamine receptor [2]) [nM]	Ki (D(3) dopamine receptor) [nM]	Ki (D(2) dopamine receptor) [nM]	Ratio Ki [1]	Ratio Ki [3]	further results
O=C1CCc2ccccc2N1CCCN1CCN(c2ccccc2[N+](=O)[O-])CC1	0.407	129	132	316	324	
O=C1CCc2ccccc2N1CCCN1CCN(c2cccc([N+](=O)[O-])c2)CC1	3.55	1260	2510	355	708	
COc1cccc(N2CCN(CCCN3C(=O)CCc4ccccc43)CC2)c1	4.17	1550	3090	372	741	
c1ccc(N2CCN(CCCc3nc4ccccc4s3)CC2)cc1	10.2	692	1780	68	174	
O=C1CCc2ccccc2N1CCCN1CCN(c2cccc(Cl)c2Cl)CC1	0.692	21.4				
O=C1CCc2ccccc2N1CCCN1CCN(c2ccc(Cl)c(Cl)c2)CC1	0.871	631	955	725	1100	
O=C1CCc2ccccc2N1CCCN1CCN(c2ccc([N+](=O)[O-])cc2)CC1	6.61	11000	24000	1660	3630	
O=C1CCc2ccccc2N1CCCN1CCN(c2cccc(Cl)c2)CC1	1.05	282	759	269	724	Ki (D(4) dopamine receptor [4]): 0.776 nM
CCCCC1CCN(CCCN2C(=O)CCc3ccccc32)CC1				631	691	
Cn1nnc2c(C(N)=O)ncn2c1=O						Activity (U-251 [5]): Active; Activity (T98G [6]): Active; Activity (T98G [7]): Active; Activity (GSC#83 [8]): Active; Activity (U-251 [9]): Active; Activity (GSC#83 [10]): Active
COc1ccccc1N1CCN(CCCN2C(=O)CCc3ccccc32)CC1	0.617	100	81.3	162	132	
Fc1ccc(N2CCN(CCC3OCCc4ccccc43)CC2)cc1 (centres undefined)						Activity (U-251 [5]): Active; Activity (T98G [6]): Active; Activity (T98G [7]): Active; Activity (GSC#83 [8]): Active; Activity (U-251 [9]): Active; Activity (GSC#83 [10]): Active
NCCc1ccc(O)c(O)c1						Emax ([11]; filed as agonist): 100%; Emax ([12]; filed as agonist): 100%; Emax ([13]; filed as agonist): 100%
O=C1CCc2ccccc2N1CCCN1CCN(c2ncccn2)CC1	4.47	2290	3980	513	891	
O=C1CCc2ccccc2N1CCCN1CCN(c2ccccc2)CC1				457	380	
O=C1CCc2ccccc2N1CCCN1CCN(c2ccc(Cl)cc2Cl)CC1	0.676	501	550	744	827	
COc1ccc(N2CCN(CCCN3C(=O)CCc4ccccc43)CC2)cc1	6.92	8320	20900	1200	3020	Emax [11]: 0%; Emax [12]: 0%; Emax [13]: 0%; IC50 (D(4) dopamine receptor [14]): 269 nM; IC50 (D(4) dopamine receptor [15]): 389 nM; IC50 (D(4) dopamine receptor [16]): 107 nM

Second part, led by results:

Ki (D(4) dopamine receptor [2]) [nM]	Ki (D(3) dopamine receptor) [nM]	Ki (D(2) dopamine receptor) [nM]	SMILES	Ratio Ki [1]	Ratio Ki [3]	further results
4.27	81.3	1120	O=C1CCc2ccccc2N1CCCCN1CCN(c2ccccc2)CC1	19	263	
1.35	275	398	Cc1ccccc1N1CCN(CCCN2C(=O)CCc3ccccc32)CC1	204	295	
63.1	1070	12900	O=C1CCc2ccccc2N1CCN1CCN(c2ccccc2)CC1	17	204	
12.3	8910	12000	c1ccc(N2CCN(CCCn3cnc4ccccc43)CC2)cc1	719	977	
2.63	562	708	c1ccc(N2CCN(CCCN3CCCc4ccccc43)CC2)cc1	214	269	
37.2	813	1700	c1ccc(N2CCN(CCCc3nc4ccccc4o3)CC2)cc1	22	46	
1.91	490	724	c1ccc(N2CCN(CCCn3ccc4ccccc43)CC2)cc1	257	380	
0.603	60.3	138	O=C1CCc2ccccc2N1CCCN1CCN(c2ccccc2Cl)CC1	100	229	Ki (D(4) dopamine receptor [4]): 0.513 nM
1.78	794	1450	Cc1cccc(N2CCN(CCCN3C(=O)CCc4ccccc43)CC2)c1	447	813	
30.2	832	6170	c1ccc(N2CCN(CCCc3nc4ccccc4[nH]3)CC2)cc1	28	204	
23.4	195	282	O=C1CCc2ccccc2N1CCCCCN1CCN(c2ccccc2)CC1	8	12	
1.07	339	355	N#Cc1ccccc1N1CCN(CCCN2C(=O)CCc3ccccc32)CC1	316	331	
